Screening data as filed in PubChem BioAssay.
A selection: hits, their analogues and other compounds. The true share with any hit is near 3.9%.
UPR XBP1 act = activators of adaptive XBP1 UPR arm, primary screen, cell-based, CHO-XBP1 luciferase reporter, luminescence, uHTS; IRE1-XBP1 UPR activation; percent of tunicamycin response, DMSO as zero; activation, % at 20 µM; 0.33% of 330,000 active;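 active = versus positive control, 20 µM dose yields 30% or more activation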
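Assay system: IRE1-XBP1 luciferase reporter CHO line. Input: 1000 cells/well. Buffer or medium: F12 with 10% serum. Doses: 20 µM, 1% DMSO. Times: overnight seeding at 37 °C, 6 h compound treatment at 37 °C. Technique: Steady-Glo luciferase glow luminescence, 10 min after reagent addition.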
697 NFkB inh = inhibitors of PMA/ionomycin-induced NF-kB reporter, 697 cells, primary screen, B-cell NF-kB inhibitor project, cell-based, luminescence, uHTS | 697 B-cell NF-kB luciferase reporter, 16 h | inhibition, % at 4 µM | 0.33% of 330,000 active | AID 435022, 2010; in the data active = inhibition above about 35%
Gli-Sufu antag = Gli-Sufu pathway antagonists, primary screen, luciferase luminescence, Sufu-KO-LIGHT cells, uHTS; Sufu-KO-LIGHT fibroblasts, Gli luciferase reporter luminescence; inhibition, % at 5 µM; 0.74% of 340,000 active;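 active = inhibition above about 55%, limit read from the data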
CHOP UPR activ = activators of apoptotic CHOP UPR arm, primary screen, cell-based, CHO-CHOP luciferase reporter, luminescence, uHTS; activation, % at 10 µM; AID 449763, 2010; UPR activation; percent of tunicamycin response over DMSO baseline; 0.34% of 330,000 active;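 active = at 10 µM dose, activation of 40% or more, normalized to positive control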
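System: CHO CHOP reporter cells. Amount: 500 cells per well. Buffer or medium: F12 medium, 10% FBS. Compound dosing: one dose, 10 µM in 0.5% DMSO. Incubation: 6 h compound exposure at 37 °C after overnight seeding. Technique: Steady-Glo luciferase luminescence. Benchmarks: tunicamycin and DMSO controls.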
CHOP inh = inhibitors of CHOP promoter induction, primary screen, cell-based, unfolded protein response, luciferase reporter | CHO-K1 CHOP-promoter luciferase, tunicamycin-induced, 15-18 h | inhibition, % at 10 µM | 3.8% of 220,000 active | AID 2732, 2010;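 active = compounds that reduced the stress-induced luciferase reporter signal by more than about 70% of percent inhibition, limit read from the data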
Jurkat NFkB inh = inhibitors of induced NF-kB luciferase reporter, primary screen, TCR NF-kB activation inhibitor project, cell-based, luminescence, uHTS | AID 435003, 2010 | 0.53% of 330,000 active | Jurkat, PMA/ionomycin-induced NF-kB luciferase reporter | inhibition, % at 4 µM; in the data active = inhibition above about 50%
UPR XBP1 confirm = IRE1-XBP1 UPR arm activators, confirmation, cell-based, CHO-XBP1 luciferase reporter, luminescence, single concentration; 63% of 1,000 active; shares compounds with UPR XBP1 act; activation, % at 20 µM;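 active = reporter signal at least 30% of the positive control's activation in two or more of four replicate wells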
Large screens that a line does not name were inactive (follow-up assays come after a bar, where shown).

CCOC(=O)c1c(NC(=O)/C=C/C(=O)O)sc(C)c1-c1ccc(C(C)(C)C)cc1	UPR XBP1 act 47 | UPR XBP1 confirm 47
Clc1ccc2nc(N3CCNCC3)nc(-c3ccccc3)c2c1	none (no result: CHOP inh)
COc1ccc(Nc2nc(N3CCCC3)nc(N3CCOCC3)n2)cc1	none (no result: CHOP inh)
CC(=O)NC(c1ccco1)c1ccc2cccnc2c1O (stereo not drawn)	UPR XBP1 act 32 (no result: CHOP inh) | UPR XBP1 confirm inactive
COc1ccccc1NC(=O)CSc1nnc(-c2ccncc2)o1	none
Nc1nc2nn(-c3ccccc3)nc2c(=O)[nH]1	none
COc1cc(OC)cc(C(=O)Nc2ccccc2-c2nnn(CC(=O)Nc3cc(C)on3)n2)c1	UPR XBP1 act 327 (no result: CHOP inh) | UPR XBP1 confirm inactive
O=Cc1cc2ccccc2nc1SCc1ccc(Cl)cc1	UPR XBP1 act 43 | UPR XBP1 confirm 43
CCOc1ccc(C2NCCc3cc(OC)c(OC)cc32)cc1OC (stereo not drawn)	none (no result: CHOP inh)
COc1ccc(Br)cc1-c1nc2c(c(=O)[nH]c(=O)n2Cc2ccccc2)n1C	UPR XBP1 act 50 (no result: CHOP inh) | UPR XBP1 confirm 65
COc1cnc(-c2ccccn2)nc1Sc1ccc(Cl)cc1	UPR XBP1 act 32 | UPR XBP1 confirm inactive
COc1cc(OC)c2c(-c3cccc(-c4ccc(CO)cc4)c3)cc(=O)oc2c1	UPR XBP1 act 34, Gli-Sufu antag 70 (no result: CHOP inh, Jurkat NFkB inh) | UPR XBP1 confirm 30
Cc1cc(C)n(-c2nc(N(C)C)nc(N3CCOCC3)n2)n1	none
O=C(Cn1cc([N+](=O)[O-])ccc1=O)NCC(=O)Nc1ccc(F)c(F)c1F	none (no result: CHOP inh)
Cc1ccc(CNC(=O)CCC(=O)Nc2nnc(C)s2)cc1	none (no result: CHOP inh)
Nn1c(SCC(=O)N2CCOCC2)nnc1-c1cccnc1	none (no result: CHOP inh)
O=C1Nc2ccccc2/C1=C/c1ccc([N+](=O)[O-])cc1	UPR XBP1 act 75 (no result: CHOP inh) | UPR XBP1 confirm 76
O=C(COC(=O)CSc1ccc(F)cc1)NCCCc1ccccc1	UPR XBP1 act 44 (no result: CHOP inh) | UPR XBP1 confirm inactive
CC1CCCCC12NC(=O)N(CC(=O)NCCc1ccc(F)cc1)C2=O (stereo not drawn)	none (no result: CHOP inh)
CCc1ccc2c(COC(=O)C3CSC4(C)CCC(=O)N34)cc(=O)oc2c1 (stereo not drawn)	none (no result: CHOP inh)
Cc1ccc(NC(=O)CN2C(=O)NC3(CCCCC3)C2=O)cc1S(=O)(=O)N1CCOCC1	none (no result: CHOP inh)
O=C(CSCc1ccc(Cl)cc1)Nc1ccc(-c2nnc(-c3ccccc3)o2)cc1	UPR XBP1 act 107 | UPR XBP1 confirm 72
CC(NC(=O)COC(=O)/C=C/c1ccc([N+](=O)[O-])cc1)c1ccccc1 (stereo not drawn)	none
CCOc1cc(/C=C(\C#N)c2[nH]nc(N)c2C#N)ccc1O	UPR XBP1 act 32 | UPR XBP1 confirm 51
CC(=O)N1CCc2cc(S(=O)(=O)NC(C(=O)NC(C)c3ccccc3)C(C)C)ccc21 (stereo not drawn)	none (no result: CHOP inh)
Nc1ccccc1SCC1CSc2nc3ccccc3c(=O)n21 (stereo not drawn)	none
OC(CNCCc1ccccc1)COc1ccc(OCC(O)CNCCc2ccccc2)cc1 (stereo not drawn)	none
CCCCNc1c(-c2ccc(SC(C)CC)cc2)nc2cnccn12 (stereo not drawn)	UPR XBP1 act 57 (no result: CHOP inh) | UPR XBP1 confirm 50
CCC(Sc1nnc2c3ccccc3n(CC)c2n1)C(=O)Nc1sc2c(c1C#N)CCCC2 (stereo not drawn)	UPR XBP1 act 163 | UPR XBP1 confirm 157
Cc1ccc2c(c1)C(=O)C(=O)N2Cc1ccc(C(F)(F)F)cc1	UPR XBP1 act 51 (no result: CHOP inh) | UPR XBP1 confirm 46
Cc1nn(C(C)C(=O)NCCCN2CCCCCC2)c(=O)c2cc3sccc3n12 (stereo not drawn)	none (no result: CHOP inh)
COc1ccc(/C=N/Nc2nnc(-c3ccccc3)c(=O)[nH]2)cc1	UPR XBP1 act 49 | UPR XBP1 confirm 73
Cc1c(-c2ccc(/C=N/NC(=O)C(=O)Nc3ccccc3F)o2)cccc1[N+](=O)[O-]	UPR XBP1 act 73 | UPR XBP1 confirm inactive
c1ccc(COc2ncnc3c2ncn3CCCNCC2CCCO2)cc1 (stereo not drawn)	none (no result: UPR XBP1 act, 697 NFkB inh, CHOP UPR activ, CHOP inh, Jurkat NFkB inh)
COc1ccccc1-c1cc(-c2ccccc2)nc(SC(C(N)=O)c2ccccc2)c1C#N (stereo not drawn)	UPR XBP1 act 70, CHOP inh 76 | UPR XBP1 confirm 46
CC1=CC(C)(C)N2C(=O)C(=O)c3cc(OC(=O)c4ccco4)cc1c32	UPR XBP1 act 41 | UPR XBP1 confirm 57
COc1cccc(-c2nc(CS(=O)(=O)CC(=O)N3CCOCC3)c(C)o2)c1	none (no result: CHOP inh)
Cc1nn(C)c(C)c1/C=N/NC(=O)C(C)(C)Oc1ccc(Cl)cc1	none
CC(C)(C)c1csc(NC(=O)c2ccc(Cl)s2)n1	UPR XBP1 act 30, CHOP inh 73 | UPR XBP1 confirm 33
O=C(Nc1cc(S(=O)(=O)N2CCOCC2)ccc1Cl)c1cc([N+](=O)[O-])ccc1Cl	UPR XBP1 act 69 (no result: CHOP inh) | UPR XBP1 confirm inactive
COc1ccc2c(c1)NC(c1cc(Cl)cc(Cl)c1O)c1cccn1-2 (stereo not drawn)	UPR XBP1 act 49 | UPR XBP1 confirm 57
CCOc1ccc(NC(=O)C(Cc2ccccc2)N2C(=O)c3cccc4cccc(c34)C2=O)cc1 (stereo not drawn)	UPR XBP1 act 65 | UPR XBP1 confirm 69
CCCCN(CC)S(=O)(=O)c1ccc(C(=O)N(CCCN(C)C)c2nc3cc(C)cc(C)c3s2)cc1	UPR XBP1 act 45, CHOP inh 87 | UPR XBP1 confirm 36
CCCC(=O)NC(c1ccco1)c1cc([N+](=O)[O-])c2cccnc2c1O (stereo not drawn)	none
Cc1ccc(N(C)S(=O)(=O)c2cccc(C(=O)NCCCN3CCCC3=O)c2)cc1	none (no result: CHOP inh)
Oc1cccc(Nc2nc(O)c(/C=C3\C=Nc4ccccc43)s2)c1	none
O=C(c1ccco1)N1c2ccccc2Sc2ccccc21	none
COc1ccc(S(=O)(=O)Nc2cccc(F)c2C)cc1C(=O)N1CCOCC1	none
CCOC(=O)C1CCN(CC(O)COc2ccc(S(=O)(=O)N3CCCC3)cc2[N+](=O)[O-])CC1 (stereo not drawn)	none (no result: CHOP inh)
